Test results published in ChEMBL document CHEMBL3596156, “Synthesis and bioevaluation of heterocyclic derivatives of Cleistanthin-A” (Bioorg Med Chem, 2015).
Calls of active or inactive are those of the source. The rule behind the calls is not given here.

What was measured:
[1] = system: WRL68; test: Cytotoxicity against human WRL68 cells assessed as inhibition of cell proliferation after 72 hrs by MTT assay; format: cell-based; settings: WRL68, 72 h
How it was run: (§1)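 MTT antiproliferation screen across HCT-116, HepG2, A549 and HeLa tumour lines, with WRL-68 normal cells run in parallel.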

[2] = system: A549; test: Cytotoxicity against human A549 cells assessed as inhibition of cell proliferation after 72 hrs by MTT assay; format: functional, cell-based; settings: A549, 72 h; how it was run: as §1
[3] = system: HepG2; test: Cytotoxicity against human HepG2 cells assessed as inhibition of cell proliferation after 72 hrs by MTT assay; format: functional, cell-based; settings: HepG2, 72 h; how it was run: as §1
[4] = system: HCT-116; test: Cytotoxicity against human HCT116 cells assessed as inhibition of cell proliferation after 72 hrs by MTT assay; format: functional, cell-based; settings: HCT-116, 72 h; how it was run: as §1
[5] = system: HeLa; test: Cytotoxicity against human HeLa cells assessed as inhibition of cell proliferation after 72 hrs by MTT assay; format: functional, cell-based; how it was run: as §1
[6] = system: HepG2; test: Inhibition of V-ATPase in human HepG2 cells assessed as decrease in lysosomal pH at 60 nM after 48 hrs by LysoTracker Red staining-based confocal microscopic analysis relative to control; format: cell-based
How it was run: (§2)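 HepG2 cells stained with LysoTracker Red (pH-sensitive dye), then loaded sequentially with the agent. Test concentrations were 0, 15, 30 or 60 nM; diphyllin was used at 1 µM as positive control. Cells were exposed for 48 h, and lysosomal acidity was judged by red fluorescence on confocal microscopy versus untreated cells.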

[7] = system: HepG2; test: Cytotoxicity against human HepG2 cells assessed as inhibition of cell viability at 15 to 60 nM after 24 to 72 hrs by MTT assay; format: functional, cell-based
How it was run: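 HepG2 cells exposed to 0, 15, 30 or 60 nM for 24, 48 and 72 h; viability read by MTT.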

[8] = system: HepG2; test: Inhibition of V-ATPase in human HepG2 cells assessed as decrease in cytosolic pH at 15 to 60 nM after 24 to 48 hrs by BCECF-AM probe-based spectrofluorophotometric analysis; format: cell-based
[9] = system: HepG2; test: Inhibition of V-ATPase in human HepG2 cells assessed as release of phosphate at 60 nM after 48 hrs by colorimetric assay relative to control; values are per cent of control
[10] = system: HepG2; test: Inhibition of V-ATPase in human HepG2 cells assessed as release of phosphate at 30 nM after 48 hrs by colorimetric assay relative to control; values are per cent of control
[11] = system: HepG2; test: Inhibition of V-ATPase in human HepG2 cells assessed as decrease in lysosomal pH at 1 uM after 48 hrs by LysoTracker Red staining-based confocal microscopic analysis relative to control; format: cell-based; how it was run: as §2
[12] = system: HepG2; test: Inhibition of V-ATPase in human HepG2 cells assessed as release of phosphate at 15 to 60 nM after 48 hrs by colorimetric assay; format: cell-based
How it was run: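 HepG2 cells treated 48 h with 0, 15, 30 or 60 nM, diphyllin as positive control. V-ATPase activity then measured using a commercial V-ATPase activity assay kit.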

For COc1cc2c(O[C@@H]3OC[C@@H](OC)[C@H](OC)[C@H]3OCCCCCCN3CCCCC3)c3c(c(-c4ccc5c(c4)OCO5)c2cc1OC)C(=O)OC3, the IC50 [1] was > 200 nM, the IC50 [2] was 26 nM and the IC50 [3] was 34 nM. It also gave an IC50 [4] of 23 nM and an IC50 [5] of 36 nM.

In the case of COc1cc2c(O[C@@H]3OC[C@@H](OC)[C@H](OC)[C@H]3OCCCCCCN3CCN(CCO)CC3)c3c(c(-c4ccc5c(c4)OCO5)c2cc1OC)C(=O)OC3, the IC50 [1] is reported as > 200 nM, the IC50 [2] is reported as 19 nM and the IC50 [3] is reported as 33 nM. The IC50 [4] was 23 nM and the IC50 [5] was 25 nM.

In the case of COc1cc2c(O[C@@H]3OC[C@@H](OC)[C@H](OC)[C@H]3OCCCCCCN3CCOCC3)c3c(c(-c4ccc5c(c4)OCO5)c2cc1OC)C(=O)OC3, the inhibition [6] is reported as “Active”, the inhibition [7] is reported as “Active” and the IC50 [1] is reported as > 200 nM. For the same compound, the IC50 [2] was 26 nM, the IC50 [3] was 30 nM and the IC50 [4] was 21 nM. The IC50 [5] was 20 nM, the inhibition [8] was “Active” and the level, % of control [9] was 56%. For the same compound, the level, % of control [10] was 62%.

COc1cc2c(O[C@@H]3OC[C@@H](OC)[C@H](OC)[C@H]3OCCCCCCCCN3CCN(CCO)CC3)c3c(c(-c4ccc5c(c4)OCO5)c2cc1OC)C(=O)OC3 was tested, and the IC50 [1] was > 200 nM, the IC50 [2] was 29 nM and the IC50 [3] was 25 nM. For the same compound, the IC50 [4] was 27 nM and the IC50 [5] was 55 nM.

With COc1cc2c(O[C@@H]3OC[C@@H](OC)[C@H](OC)[C@H]3OCCCCCCCCN3CCN(C)CC3)c3c(c(-c4ccc5c(c4)OCO5)c2cc1OC)C(=O)OC3 the IC50 [1] was > 200 nM, the IC50 [2] was 25 nM and the IC50 [3] was 39 nM. The IC50 [4] was 11 nM and the IC50 [5] was 91 nM.

For COc1cc2c(O[C@@H]3OC[C@@H](OC)[C@H](OC)[C@H]3OCCCCCCN3CCN(C)CC3)c3c(c(-c4ccc5c(c4)OCO5)c2cc1OC)C(=O)OC3, the IC50 [1] was > 200 nM, the IC50 [2] was 36 nM and the IC50 [3] was 39 nM. For the same compound, the IC50 [4] was 32 nM and the IC50 [5] was 32 nM.

COc1cc2c(O[C@@H]3OC[C@@H](OC)[C@H](OC)[C@H]3OCCCCCCCCN3CCC(O)CC3)c3c(c(-c4ccc5c(c4)OCO5)c2cc1OC)C(=O)OC3 was tested, and the IC50 [1] was > 200 nM, the IC50 [2] was 26 nM and the IC50 [3] was > 200 nM. For the same compound, the IC50 [4] was 12 nM and the IC50 [5] was 100 nM.

For COc1cc2c(O[C@@H]3OC[C@@H](OC)[C@H](OC)[C@H]3OCCCCCCCN3CCN(C)CC3)c3c(c(-c4ccc5c(c4)OCO5)c2cc1OC)C(=O)OC3, the IC50 [1] was > 200 nM, the IC50 [2] was 23 nM and the IC50 [3] was 41 nM. The IC50 [4] was 27 nM and the IC50 [5] was 51 nM.

COc1cc2c(O[C@@H]3OC[C@@H](OC)[C@H](OC)[C@H]3OCCCCCCCN3CCN(CCO)CC3)c3c(c(-c4ccc5c(c4)OCO5)c2cc1OC)C(=O)OC3 was tested, and the IC50 [1] was > 200 nM, the IC50 [2] was > 200 nM and the IC50 [3] was > 200 nM. The IC50 [4] was 29 nM and the IC50 [5] was > 200 nM.

COc1cc2c(O[C@@H]3OC[C@@H](OC)[C@H](OC)[C@H]3O)c3c(c(-c4ccc5c(c4)OCO5)c2cc1OC)C(=O)OC3 [CLEISTANTHIN] was tested, and the IC50 [1] was > 200 nM, the IC50 [2] was 4 nM and the IC50 [3] was 8 nM. It also gave an IC50 [4] of 1 nM and an IC50 [5] of 19 nM.

In the case of COc1cc2c(O[C@@H]3OC[C@@H](OC)[C@H](OC)[C@H]3OCCCCCCN3CCC(O)CC3)c3c(c(-c4ccc5c(c4)OCO5)c2cc1OC)C(=O)OC3, the IC50 [1] is reported as > 200 nM, the IC50 [2] is reported as 23 nM and the IC50 [3] is reported as 30 nM. It also gave an IC50 [4] of 22 nM and an IC50 [5] of 32 nM.

With COc1cc2c(O[C@@H]3OC[C@@H](OC)[C@H](OC)[C@H]3OCCCCCCCCN3CCCCC3)c3c(c(-c4ccc5c(c4)OCO5)c2cc1OC)C(=O)OC3 the IC50 [1] was > 200 nM, the IC50 [2] was > 200 nM and the IC50 [3] was 52 nM. The IC50 [4] was 15 nM and the IC50 [5] was > 200 nM.

COc1cc2c(O[C@@H]3OC[C@@H](OC)[C@H](OC)[C@H]3OCCCCCCCCN3CCOCC3)c3c(c(-c4ccc5c(c4)OCO5)c2cc1OC)C(=O)OC3 was tested, and the IC50 [1] was > 200 nM, the IC50 [2] was 26 nM and the IC50 [3] was 26 nM. The IC50 [4] was 25 nM and the IC50 [5] was 45 nM.

COc1cc2c(O[C@@H]3OC[C@@H](OC)[C@H](OC)[C@H]3OCCCCCCCN3CCOCC3)c3c(c(-c4ccc5c(c4)OCO5)c2cc1OC)C(=O)OC3 was tested, and the IC50 [1] was > 200 nM, the IC50 [2] was 23 nM and the IC50 [3] was 43 nM. It also gave an IC50 [4] of 28 nM and an IC50 [5] of 28 nM.

For COc1cc2c(O[C@@H]3OC[C@@H](OC)[C@H](OC)[C@H]3OCCCCCCCN3CCC(O)CC3)c3c(c(-c4ccc5c(c4)OCO5)c2cc1OC)C(=O)OC3, the IC50 [1] was > 200 nM, the IC50 [2] was > 200 nM and the IC50 [3] was > 200 nM. The IC50 [4] was 73 nM and the IC50 [5] was > 200 nM.

With COc1cc2c(O)c3c(c(-c4ccc5c(c4)OCO5)c2cc1OC)C(=O)OC3 the inhibition [11] was “Active” and the inhibition [12] was “Active”.
